In brackets after ≈: the same amount, converted by molar mass.
What was measured:
Type in all cases: functional
[1] = test system: Staphylococcus aureus; assay: Antibacterial activity against Staphylococcus aureus 2A1-8 with rplC G152D, D159Y and unmapped mutation
In short: (§1)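 Third-step mutants: second-step mutants were plated on five other pleuromutilins, each at 2 times its own MIC. Colonies appearing after extended incubation were replated at the selective concentration to confirm resistance. L3 was sequenced by colony PCR. These isolates grow very slowly; colonies form on blood agar only after more than 72 h.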

[2] = test system: Staphylococcus aureus; assay: Antibacterial activity against Staphylococcus aureus 2A1-1 fast2 with rplC D159Y and unmapped mutation
In short: (§2)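 Fast-growing variants of slow third-step mutants. Single colonies were streaked on unsupplemented LB agar and held more than 3 days at 37°C. At least 2 fast-growing colonies per mutant were purified on LB agar, then taken for MIC testing and sequencing.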

[3] = test system: Staphylococcus aureus; assay: Antibacterial activity against Staphylococcus aureus RN4220 with rplC D159Y mutation
In short: (§3)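 Spontaneous first-step mutants of S. aureus RN4220. An overnight brain heart infusion culture was plated on LB agar with 1.0 µg/ml tiamulin. Colonies were patched to drug-free LB for 16 h at 37°C, then replica plated on LB agar with 1, 5, 10 and 20 µg/ml tiamulin. The rplC (L3) mutation was identified by colony PCR and sequencing.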

[4] = test system: Staphylococcus aureus; assay: Antibacterial activity against Staphylococcus aureus RN4220 with rplC G152D, D159Y, G155R and A150T mutation; in short: as §1
[5] = test system: Staphylococcus aureus; assay: Antibacterial activity against Staphylococcus aureus 2A1-1 with rplC G152D, D159Y and unmapped mutation; in short: as §1
[6] = test system: Staphylococcus aureus; assay: Antibacterial activity against wild type Staphylococcus aureus RN4220
[7] = test system: Staphylococcus aureus; assay: Antibacterial activity against Staphylococcus aureus RN4220 with rplC G152D, D159Y and G155R mutation; in short: as §1
[8] = test system: Staphylococcus aureus; assay: Antibacterial activity against Staphylococcus aureus RN4220 with rplC G152D, D159Y, G155R and H134N mutation; in short: as §1
[9] = test system: Staphylococcus aureus; assay: Antibacterial activity against Staphylococcus aureus RN4220 with rplC G155R mutation; in short: as §3
[10] = test system: Staphylococcus aureus; assay: Antibacterial activity against Staphylococcus aureus 2A1-7 with rplC G152D, D159Y and unmapped mutation; in short: as §1
[11] = test system: Staphylococcus aureus; assay: Antibacterial activity against Staphylococcus aureus RN4220 with rplC S158L mutation; in short: as §3
[12] = test system: Staphylococcus aureus; assay: Antibacterial activity against Staphylococcus aureus RN4220 with rplC G152D and G155R mutation
In short: (§4)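 Second-step mutants came from the first-step L3 G152D RN4220 mutant. An overnight culture (2 x 10^9 CFU total) was plated on LB agar with 10 µg/ml tiamulin. Colonies were recultured on 10 µg/ml tiamulin to confirm resistance. L3 was sequenced after colony PCR.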

[13] = test system: Staphylococcus aureus; assay: Antibacterial activity against Staphylococcus aureus 2A1-7 fast2 with rplC D159Y and unmapped mutation; in short: as §2
[14] = test system: Staphylococcus aureus; assay: Antibacterial activity against Staphylococcus aureus 2A1-1 fast1 with rplC D159Y and unmapped mutation; in short: as §2
[15] = test system: Staphylococcus aureus; assay: Antibacterial activity against Staphylococcus aureus RN4220 with rplC G152D mutation; in short: as §3
[16] = test system: Staphylococcus aureus; assay: Antibacterial activity against Staphylococcus aureus RN4220 with rplC G152D, D159Y and G144R mutation; in short: as §1
[17] = test system: Staphylococcus aureus; assay: Antibacterial activity against Staphylococcus aureus RN4220 with rplC G152D and D159Y mutation; in short: as §4
[18] = test system: Staphylococcus aureus; assay: Antibacterial activity against Staphylococcus aureus 2A1-7 fast1 with rplC D159Y and unmapped mutation; in short: as §2

Structure (SMILES) | MIC [1] [µg/mL] | MIC [2] [µg/mL] | MIC [3] [µg/mL] | MIC [4] [µg/mL] | MIC [5] [µg/mL] | MIC [6] [µg/mL] | MIC [7] [µg/mL] | MIC [8] [µg/mL] | MIC [9] [µg/mL] | MIC [10] [µg/mL] | MIC [11] [µg/mL] | MIC [12] [µg/mL] | MIC [13] [µg/mL] | MIC [14] [µg/mL] | MIC [15] [µg/mL] | MIC [16] [µg/mL] | MIC [17] [µg/mL] | MIC [18] [µg/mL]
C[C@H]1COc2c(N3CCN(C)CC3)c(F)cc3c(=O)c(C(=O)O)cn1c23.C[C@H]1COc2c(N3CCN(C)CC3)c(F)cc3c(=O)c(C(=O)O)cn1c23.O [LEVOFLOXACIN] | 0.25 | 0.25 | 0.5 | 0.125 | 0.25 | 0.5 | 0.25 | 0.5 | 0.5 | 0.25 | 0.5 | 0.25 | 0.25 | 0.5 | 0.5 | 0.25 | 0.25 | 0.25
C=C[C@]1(C)C[C@@H](OC(=O)CS[C@@H]2C[C@H]3CC[C@@H](C2)N3C)[C@]2(C)[C@H](C)CC[C@]3(CCC(=O)[C@H]32)[C@@H](C)[C@@H]1O [RETAPAMULIN] | 2 (≈ 3.86 µM) | 0.25 (≈ 0.483 µM) | 0.25 (≈ 0.483 µM) | 0.25 (≈ 0.483 µM) | 8 (≈ 15.5 µM) | ≤ 0.06 | 4 (≈ 7.73 µM) | 0.125 (≈ 0.241 µM) | 0.5 (≈ 0.966 µM) | 8 (≈ 15.5 µM) | 0.25 (≈ 0.483 µM) | 1 (≈ 1.93 µM) | 0.25 (≈ 0.483 µM) | 0.25 (≈ 0.483 µM) | 0.25 (≈ 0.483 µM) | 4 (≈ 7.73 µM) | 1 (≈ 1.93 µM) | 0.25 (≈ 0.483 µM)
O=C(N[C@H](CO)[C@H](O)c1ccc([N+](=O)[O-])cc1)C(Cl)Cl [CHLORAMPHENICOL] | 4 (≈ 12.4 µM) | 8 (≈ 24.8 µM) | 4 (≈ 12.4 µM) | 8 (≈ 24.8 µM) | 8 (≈ 24.8 µM) | 4 (≈ 12.4 µM) | 4 (≈ 12.4 µM) | 8 (≈ 24.8 µM) | 8 (≈ 24.8 µM) | 4 (≈ 12.4 µM) | 4 (≈ 12.4 µM) | 8 (≈ 24.8 µM) | 8 (≈ 24.8 µM) | 8 (≈ 24.8 µM) | 8 (≈ 24.8 µM) | 8 (≈ 24.8 µM) | 8 (≈ 24.8 µM) | 8 (≈ 24.8 µM)
C/C(=C\C(=O)OCCCCCCCCC(=O)O)C[C@@H]1OC[C@H](C[C@@H]2O[C@H]2[C@@H](C)[C@H](C)O)[C@@H](O)[C@H]1O [MUPIROCIN] |  |  | 0.06 (≈ 0.12 µM) | 0.06 (≈ 0.12 µM) |  | 0.06 (≈ 0.12 µM) | 0.06 (≈ 0.12 µM) | 0.06 (≈ 0.12 µM) | 0.06 (≈ 0.12 µM) |  | 0.06 (≈ 0.12 µM) | 0.06 (≈ 0.12 µM) |  |  | 0.06 (≈ 0.12 µM) | 0.06 (≈ 0.12 µM) | 0.06 (≈ 0.12 µM) | 
C=C[C@]1(C)C[C@@H](OC(=O)CSCCN(CC)CC)[C@]2(C)[C@H](C)CC[C@]3(CCC(=O)[C@H]32)[C@@H](C)[C@@H]1O [TIAMULIN] | 32 (≈ 64.8 µM) | 2 (≈ 4.05 µM) | 4 (≈ 8.1 µM) | 4 (≈ 8.1 µM) | 64 (≈ 130 µM) | 0.25 (≈ 0.506 µM) | > 64 | 2 (≈ 4.05 µM) | 4 (≈ 8.1 µM) | 64 (≈ 130 µM) | 2 (≈ 4.05 µM) | 16 (≈ 32.4 µM) | 2 (≈ 4.05 µM) | 2 (≈ 4.05 µM) | 4 (≈ 8.1 µM) | 32 (≈ 64.8 µM) | 16 (≈ 32.4 µM) | 2 (≈ 4.05 µM)
CN(C)[C@@H]1C(O)=C(C(N)=O)C(=O)[C@@]2(O)C(O)=C3C(=O)c4c(O)cccc4[C@@](C)(O)[C@H]3C[C@@H]12 [TETRACYCLINE] | ≤ 0.06 | 0.25 (≈ 0.563 µM) | 0.25 (≈ 0.563 µM) | 0.25 (≈ 0.563 µM) | ≤ 0.06 | 0.25 (≈ 0.563 µM) | 0.25 (≈ 0.563 µM) | 0.25 (≈ 0.563 µM) | 0.25 (≈ 0.563 µM) | ≤ 0.06 | 0.25 (≈ 0.563 µM) | 0.25 (≈ 0.563 µM) | 0.25 (≈ 0.563 µM) | 0.25 (≈ 0.563 µM) | 0.25 (≈ 0.563 µM) | 0.25 (≈ 0.563 µM) | 0.25 (≈ 0.563 µM) | 0.25 (≈ 0.563 µM)
